Compound activity deposited in PubChem BioAssay by several laboratories.
Myeloid diff 2 – compounds promoting myeloid differentiation; AID 624256; 360,000 compounds, 1% hits; ER-HoxA9 myeloid progenitors, lysozyme-GFP differentiation, flow cytometry; calls only at 10 µM;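 active = normalized GFP-positive differentiation at or above the plate's own cutoff, the solvent-only control mean plus 3 SD; inconclusive = no clear call, values can overlap the other calls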;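 note: cells exposed to compound for four days before flow analysis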
MC4R antagonist – antagonists of human melanocortin 4 receptor (MC4R); P32245; MC4R-expressing cells, MTII-stimulated cAMP, LANCE TR-FRET; inhibition, % at 6.5 µM; 360,000 compounds, 0.48% hits; AID 540295;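 active = inhibition above its plate's cutoff, the mean of tested wells on that plate plus 3 SD, cut at about 29% in these data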;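 note: 0% = Melanotan II alone and 100% = Melanotan II plus saturating MCL0020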
Target sequence (P32245 whole entry, looked up): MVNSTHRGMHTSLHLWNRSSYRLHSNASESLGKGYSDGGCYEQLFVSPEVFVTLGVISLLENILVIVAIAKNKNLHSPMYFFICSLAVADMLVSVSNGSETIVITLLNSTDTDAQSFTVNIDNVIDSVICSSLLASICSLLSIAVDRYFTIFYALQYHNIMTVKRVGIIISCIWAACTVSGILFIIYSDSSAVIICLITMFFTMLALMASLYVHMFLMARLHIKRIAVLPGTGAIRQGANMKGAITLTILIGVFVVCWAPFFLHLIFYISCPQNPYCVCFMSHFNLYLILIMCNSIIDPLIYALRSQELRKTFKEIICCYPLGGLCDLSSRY
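System – human MC4R-expressing U2OS cells · Also added – Melanotan II · Dosing – one concentration, 6.5 µM nominal · Timing – 30-min compound, 1-h challenge, 1-h detection, room temperature · Measured by – Eu-cAMP/anti-cAMP TR-FRET, emission 671 nm · Replicates – singlicate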
EBI2 block – EBI2 (human) antagonism | inhibition, % at 5 µM | 360,000 compounds, 0.81% hits | EBI2 beta-arrestin recruitment, luminescence, 7a,25-OHC stimulated; in the data active = inhibition above about 38%;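 note: enzyme fragment complementation signal reports receptor beta-arrestin coupling in cells; 0% = agonist plus DMSO wells and 100% = wells without agonist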
Granule exo inh – lytic granule exocytosis inhibition; TALL-104 LAMP-1 surface exposure, flow cytometry; cells stimulated with thapsigargin and PMA; inhibition, % at 10 µM; 360,000 compounds, 0.66% hits;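 active = inhibition above about 55%, limit read from the data; inconclusive = no clear call, values can overlap the other calls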
MC4R ag barr – agonists of human melanocortin 4 receptor (MC4R) beta-arrestin | P32245 | U2OS MC4R beta-arrestin complementation, luminescence; percent of melanotan II response, DMSO zero | activation, % at 8.9 µM | 360,000 compounds, 0.98% hits | AID 540308;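 active = activation above a per-plate cutoff, the mean activation of sample wells on that plate plus 3 SD, cut at about 8% in these data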
Active calls of the source: *. Rows were chosen to be rich in hits. Some 3.7% of all compounds tested hit in one or more screens of this group.

What do the screens show for `CC(C)(C)OC(=O)C[C@@H]1C/C=C\C[C@@H](CC(=O)N[C@@H](CO)Cc2ccccc2)C(=O)N2CCC[C@@H]2COC1=O`?
Myeloid diff 2: inactive; MC4R antagonist: 7; EBI2 block: -7; Granule exo inh: -5; MC4R ag barr: 1

What do the screens show for `CCCNC(=O)Cn1c(=O)/c(=C/c2ccc(-c3cccc([N+](=O)[O-])c3)o2)s/c1=C\C(=O)C(C)(C)C`?
Myeloid diff 2: active; MC4R antagonist: 5; EBI2 block: 8; Granule exo inh: -1; MC4R ag barr: -2

Results for CC1CCCC(C)N1C(=O)CN1C(=O)NC2(CCCCCC2)C1=O (stereo not drawn) ?
Myeloid diff 2: inactive; MC4R antagonist: 5; EBI2 block: 7; Granule exo inh: 2; MC4R ag barr: -1

How did Cc1ccc(NC(=O)CN(C)C(=O)COc2ccc(Br)cc2)cc1 do in these assays?
Myeloid diff 2: inactive; MC4R antagonist: 4; EBI2 block: 26; Granule exo inh: -2; MC4R ag barr: 0

How did C[C@]12CCC(=O)CC1CCC1C2CC[C@@]2(C)C1CC[C@@]21CCO1 (stereo partly drawn) do in these assays?
Myeloid diff 2: active; MC4R antagonist: 11; EBI2 block: 7; Granule exo inh: -16; MC4R ag barr: 7

How did CC(=O)N(/N=C1\Sc2ccccc2C1=O)c1ccc(C)cc1C do in these assays?
Myeloid diff 2: active; MC4R antagonist: 0; EBI2 block: 9; Granule exo inh: -1; MC4R ag barr: -2

Results for CC1(Oc2cccc(F)c2)CCN(Cc2ccc(-c3ccccn3)cc2)C1 (stereo not drawn) ?
Myeloid diff 2: inactive; MC4R antagonist: 10; EBI2 block: -9; Granule exo inh: 2; MC4R ag barr: 8.6*

How did CCOc1nc(N2CCOCC2)nc(N2CCOCC2)n1 do in these assays?
Myeloid diff 2: active; MC4R antagonist: 5; EBI2 block: -10; Granule exo inh: -3; MC4R ag barr: -3

Results for O=C(Nc1ccc(Cl)cc1Cl)c1cccc(N2C(=O)C=CC2=O)c1 ?
Myeloid diff 2: inactive; MC4R antagonist: 57*; EBI2 block: -4; Granule exo inh: 49; MC4R ag barr: -1

Results for CCn1c(SCC(=O)N2CCCc3ccccc32)nc2c(c1=O)SC(C)C2 (stereo not drawn) ?
Myeloid diff 2: inactive; MC4R antagonist: 18; EBI2 block: -1; Granule exo inh: -4; MC4R ag barr: 1

How did N#Cc1ccc(Nc2nc(-c3ccccc3)c(C(=O)c3ccccc3)s2)cc1 do in these assays?
Myeloid diff 2: inactive; EBI2 block: 40; Granule exo inh: 6

How did Cc1ccc(C(=O)CSc2nc(-c3ccccc3)ccc2C#N)cc1 do in these assays?
Myeloid diff 2: active; MC4R antagonist: 6; EBI2 block: 25; Granule exo inh: -1; MC4R ag barr: -2

How did Cc1cccc(OCC(=O)N2CCN(C(=O)CCC3CCCC3)CC2)c1 do in these assays?
Myeloid diff 2: inactive; MC4R antagonist: 6; EBI2 block: 12; Granule exo inh: -3; MC4R ag barr: -1

What do the screens show for `O=[N+]([O-])c1nn(-c2ccccc2)[n+]([O-])c1N1CCN(c2ccccc2F)CC1`?
Myeloid diff 2: inactive; MC4R antagonist: -5; EBI2 block: -8; Granule exo inh: -3; MC4R ag barr: 9.3*

Results for Cc1c(Cl)c([N+](=O)[O-])nn1CC(=O)N1CCCc2ccccc21 ?
Myeloid diff 2: inactive; MC4R antagonist: 0; EBI2 block: 0; Granule exo inh: -1; MC4R ag barr: -3

How did NC(=O)c1sc2nc(-c3ccccc3)ccc2c1N do in these assays?
Myeloid diff 2: active; MC4R antagonist: 8; EBI2 block: -6; Granule exo inh: 4; MC4R ag barr: 0

How did O=C(NNC(=O)c1ccc(NC(=O)c2ccccc2)cc1)Nc1ccccc1 do in these assays?
Myeloid diff 2: active; MC4R antagonist: -8; EBI2 block: 5; Granule exo inh: -5; MC4R ag barr: 5

How did Cc1cc(SCC(=O)NN=C2CCN(C(C)C)CC2)c(C)cc1Br do in these assays?
Myeloid diff 2: inactive; MC4R antagonist: -7; EBI2 block: -3; Granule exo inh: -1; MC4R ag barr: 0

How did C#CCOCCOCCOCCNc1nc(N2CCN(C(=O)[C@H]([C@@H](C)O)n3cc(CCCCN)nn3)CC2)nc(N2CCN(C(=O)[C@H](CCCCN)n3cc(CCCC)nn3)CC2)n1 do in these assays?
Myeloid diff 2: active; MC4R antagonist: 9; EBI2 block: -3; Granule exo inh: 2; MC4R ag barr: -1

How did Cc1ccc(NC(=O)Nc2nnc(Cc3ccc([N+](=O)[O-])cc3)s2)cc1 do in these assays?
Myeloid diff 2: inactive; MC4R antagonist: -10; EBI2 block: -10; Granule exo inh: -6; MC4R ag barr: 9.3*

How did COc1cccc(NC(=O)c2cc3c(=O)n4ccccc4nc3n(CC(C)C)c2=N)c1 do in these assays?
Myeloid diff 2: inconclusive; MC4R antagonist: 10; EBI2 block: 13; Granule exo inh: 68*; MC4R ag barr: 1

What do the screens show for `CC(C)Oc1cccc(C(=O)C2CCCN(S(C)(=O)=O)C2)c1` (stereo not drawn)?
Myeloid diff 2: inactive; MC4R antagonist: 29*; EBI2 block: 9; Granule exo inh: -5; MC4R ag barr: 1

Results for C[C@H](CO)N1C[C@H](C)[C@@H](CN(C)S(=O)(=O)c2cn(C)cn2)OCc2cnnn2CCCC1=O ?
Myeloid diff 2: inactive; MC4R antagonist: 16; EBI2 block: -12; Granule exo inh: -2; MC4R ag barr: 1

What do the screens show for `Cc1ccc(C(=O)N/C(=C/c2ccc(-c3ccc([N+](=O)[O-])cc3)o2)C(=O)NCCCN(C)C)cc1`?
Myeloid diff 2: active; MC4R antagonist: -16; EBI2 block: 0; Granule exo inh: 1; MC4R ag barr: 0

Results for COCCCNc1ccn2nc(-c3cccc(OCc4ccccc4)c3)cc2n1 ?
Myeloid diff 2: inactive; MC4R antagonist: 10; EBI2 block: 24; Granule exo inh: 4; MC4R ag barr: 5

What do the screens show for `CCN1CCSc2ccc(C(=O)NCc3ccccc3F)cc21`?
Myeloid diff 2: active; MC4R antagonist: -1; EBI2 block: 7; Granule exo inh: 1; MC4R ag barr: 0

What do the screens show for `CCOC(=O)N1CCC(NC(=O)CS(=O)(=O)Cc2nc(-c3ccccc3C)oc2C)CC1`?
Myeloid diff 2: active; MC4R antagonist: -2; EBI2 block: -8; Granule exo inh: -6; MC4R ag barr: 0

How did CCCc1cc(=O)[nH]c(SCC(=O)NN(c2ccccc2)c2ccccc2)n1 do in these assays?
Myeloid diff 2: inactive; MC4R antagonist: 4; EBI2 block: 8; Granule exo inh: -1; MC4R ag barr: 1
